Screening results as filed in PubChem.
NPY Y1 blocker – antagonists of human neuropeptide Y receptor Y1; inhibition, % at 3.6 µM; HEK293-CNG Y1 cells, membrane potential fluorescence; NPY at EC95, then isoproterenol; 1% of 200,000 active;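 active = inhibition above the campaign mean inhibition of all tested compounds plus 3 SD, cut at about 20% in these data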;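 also: 0% = DMSO wells given NPY plus isoproterenol and 100% = isoproterenol alone without NPY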
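Test system – HEK293 Y1/CNG channel cell line · Also added – NPY agonist 25 nM, then isoproterenol 1 µM plus Ro 20-1724 25 µM · Compound dosing – one concentration, 3.6 µM, in 0.4% DMSO · Schedule – compound incubation 1 h at room temperature, readout 45 min post-stimulation · Technique – fluorescence, membrane potential probe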
KCC2 mod – KCC2 (human) Cl- transport modulation; Q9H2X9; KCC2 cells, thallium flux FluoZin-2 fluorescence; B-score of Tl+ flux slope (higher = more flux/activation; lower = inhibition) at 10 µM; 2.2% of 190,000 active;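 active = thallium flux slope and its plate-corrected score both differing from the plate sample mean at a set confidence after two filtering rounds, in either direction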;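 also: slope of fluorescence scaled to starting intensity during 10 to 20 s after thallium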
NPY Y2 blocker – antagonists of human neuropeptide Y receptor Y2 | P49146 | NPY-Y2 expressing cells, antagonist mode | inhibition, % at 2.7 µM | 0.99% of 140,000 active; in the data active = inhibition above about 17%;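 also: 0% = vehicle with agonist challenge and 100% = reference antagonist with challenge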
NPY-Y1 PAM-ag – potentiates or activates human NPY-Y1 receptor; 0.37% of 220,000 active; activation, % at 3.6 µM; AID 1304; P25929; NPY-Y1 expressing cells, potentiator/agonist activation; in the data active = activation above about 33%, passing the limit was not always enough;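 also: cells stimulated with NPY at EC10 then isoproterenol at EC100; 0% = low agonist plus stimulus and 100% = saturating agonist plus stimulus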
NPY-Y2 PAM-ag – potentiates or activates human NPY-Y2 receptor. P49146. cells expressing NPY-Y2, potentiator/agonist read-out. activation, % at 3.6 µM. 0.45% of 220,000 active; in the data active = activation above about 27%;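 also: cells stimulated with NPY near EC25 plus isoproterenol at EC100; 0% = vehicle plus submaximal agonist and 100% = vehicle plus saturating agonist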
Furin inhibitor – blocks human furin protease activity. P09958. purified furin, fluorogenic substrate cleavage. inhibition, % at 20 µM or 30 µM. 0.061% of 220,000 active; in the data active = inhibition above about 25%
Target sequence (P09958 108-714 limits assumed): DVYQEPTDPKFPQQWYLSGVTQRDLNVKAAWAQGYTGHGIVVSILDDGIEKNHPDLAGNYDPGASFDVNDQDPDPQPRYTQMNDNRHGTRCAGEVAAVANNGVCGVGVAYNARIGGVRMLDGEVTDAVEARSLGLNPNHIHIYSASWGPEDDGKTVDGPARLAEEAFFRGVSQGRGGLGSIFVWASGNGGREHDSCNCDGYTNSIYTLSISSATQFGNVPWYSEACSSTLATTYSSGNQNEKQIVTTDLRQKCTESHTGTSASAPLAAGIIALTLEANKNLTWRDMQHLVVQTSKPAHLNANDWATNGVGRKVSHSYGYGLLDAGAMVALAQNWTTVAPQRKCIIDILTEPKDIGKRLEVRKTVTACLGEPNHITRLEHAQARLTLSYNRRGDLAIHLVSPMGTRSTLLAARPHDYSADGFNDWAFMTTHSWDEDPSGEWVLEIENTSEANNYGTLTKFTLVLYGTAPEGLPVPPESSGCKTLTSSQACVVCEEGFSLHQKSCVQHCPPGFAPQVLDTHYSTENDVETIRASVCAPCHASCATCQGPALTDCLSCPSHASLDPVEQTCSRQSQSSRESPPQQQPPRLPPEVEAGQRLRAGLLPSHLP
KCC2 sec1 – KCC2 (human) modulation, secondary assay | shares compounds with KCC2 mod | HEK293-KCC2, thallium flux, FluoZin2 fluorescence; hits give high values | normalised thallium flux (F/F0 slope) at 10 µM | 15% of 3,700 active;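 active = thallium flux slope above the same plate's solvent-only control mean plus 3 SD; inconclusive = the two replicate wells disagree; inactive = no significant difference from solvent-only control wells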
KCC2 bumet counter – thallium flux despite bumetanide block in KCC2 cells, secondary assay 3; shares compounds with KCC2 mod; HEK293-KCC2 + bumetanide/ouabain, thallium flux FluoZin2; hits give high values; normalized thallium flux at 10 µM; 49% of 3,700 active; AID 1714;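 active = thallium entry rate above the same plate's blocked-transporter control wells by more than 3 SD; inconclusive = the two repeat wells disagree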;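 also: raw slope of fluorescence over initial fluorescence between 10 and 20 s after thallium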
KCC2 secondary2 – KCC2 (human) modulation, second secondary assay. shares compounds with KCC2 mod. HEK293-KCC2, thallium flux FluoZin2 fluorescence; actives lie on both sides; F/F0 rise rate, 10–20 s post-thallium. normalized thallium flux at 10 µM. 23% of 3,700 active;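 active = thallium flux slope more than 3 SD above or below the plate's solvent-only control mean, mostly below; inconclusive = the two repeat wells disagreed; inactive = no significant shift from solvent-only controls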;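 also: raw slope with 0.1% DMSO as baseline and bumetanide as block control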
HEK293 Tl flux – parental HEK flux effect, counter-screen | shares compounds with KCC2 mod | HEK293 parental cells, thallium flux FluoZin2, ouabain; baseline-ratio fluorescence slope, 10–20 s after thallium | thallium flux rate (normalised fluorescence) at 10 µM | 46% of 3,700 active;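 active = thallium flux rate significantly above the same plate's solvent-only control wells, beyond their mean plus 3 SD; inconclusive = the two replicate wells gave conflicting results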
KCC2 ouabain – modulates human KCC2 on retest with ouabain; shares compounds with KCC2 mod; HEK293-KCC2, thallium flux FluoZin2 fluorescence; bidirectional: low = inhibitor, high = activator; raw Tl+ flux slope (below DMSO = inhibition, above = activation) at 10 µM; 48% of 3,700 active; AID 1717;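 active = thallium flux slope beyond 3 SD from same-plate DMSO control mean in most replicates, usually higher, sometimes lower; inconclusive = repeat tests gave conflicting results; inactive = no significant difference from controls in most replicates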;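 also: slope of initial-normalized fluorescence between seconds 10 and 20 after thallium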
HEK293 Tl flux2 – parental HEK flux effect, counter-screen 2. shares compounds with KCC2 mod. HEK293 parental, thallium flux FluoZin-2 fluorescence slope. thallium flux slope at 10 µM. 33% of 3,700 active;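 active = thallium flux slope above the same plate's solvent-control mean plus 3 SD in both duplicate wells; inconclusive = duplicate wells that disagreed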;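 also: run without ouabain in cells lacking the KCC2 cotransporter; slope of fluorescence scaled to its starting value between 10 and 20 s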
* marks the source's active call; other numbers are inactive results. An excerpt weighted towards active compounds, which were near 3.7% of everything screened.

`COC(=O)c1ccc(C(=O)Nc2nnc(-c3cccnc3)o2)cc1` gave NPY Y1 blocker 4.0, KCC2 mod 1.16, NPY-Y1 PAM-ag 11.5, NPY-Y2 PAM-ag 12.1 and Furin inhibitor -22.7.
`COc1ccc(O)c(C(=O)CC(=O)c2ccccc2C)c1` gave NPY Y1 blocker 2.5, KCC2 mod 29*, NPY-Y1 PAM-ag -5.7, NPY-Y2 PAM-ag -3.4, Furin inhibitor 1.6, KCC2 sec1 0.00544, KCC2 bumet counter 0.0253*, KCC2 secondary2 inconclusive, HEK293 Tl flux 0.0181*, KCC2 ouabain 0.0312* and HEK293 Tl flux2 0.0216*.
Screening O=C1C(Cl)=C(Nc2ccccc2)C(=O)c2ccccc21 returned NPY Y1 blocker 2.9, KCC2 mod 4.45*, NPY Y2 blocker -0.3, NPY-Y1 PAM-ag -22.6, NPY-Y2 PAM-ag -10.6, Furin inhibitor -24.4, KCC2 sec1 0.0084, KCC2 bumet counter 0.0066, KCC2 secondary2 0.0396, HEK293 Tl flux 0.00444, KCC2 ouabain 0.0222 and HEK293 Tl flux2 0.0108.
Screening N#CCSc1nnc(COc2ccc3ccccc3c2)o1 returned NPY Y1 blocker 5.8, KCC2 mod -2.61, NPY Y2 blocker 1.7, NPY-Y1 PAM-ag 5.2, NPY-Y2 PAM-ag 17.6 and Furin inhibitor -10.9.
Screening O=C(COc1ccc(Cl)cc1)NNC(=O)c1ccccn1 returned NPY Y1 blocker 2.7, KCC2 mod 4.44*, NPY Y2 blocker 6.0, NPY-Y1 PAM-ag -3.1, NPY-Y2 PAM-ag -1.1, Furin inhibitor -19.9, KCC2 sec1 0.01, KCC2 bumet counter 0.0191*, KCC2 secondary2 0.0338, HEK293 Tl flux 0.0113*, KCC2 ouabain 0.0245 and HEK293 Tl flux2 inconclusive.
`CC1=NN(C(N)=S)C(=O)C1N=Nc1ccccc1` (stereo unspecified) gave NPY Y1 blocker -0.7, KCC2 mod 5.22*, NPY-Y1 PAM-ag 9.3, NPY-Y2 PAM-ag 6.5, Furin inhibitor -12.8, KCC2 sec1 0.00605, KCC2 bumet counter 0.0244*, KCC2 secondary2 0.0292, HEK293 Tl flux inconclusive, KCC2 ouabain inconclusive and HEK293 Tl flux2 0.0122.
`COc1ccc(C2=NN(C(=O)CSc3nc4ccccc4s3)C(c3ccc(OC)cc3)C2)cc1` (stereo unspecified) gave NPY Y1 blocker -0.3, KCC2 mod 0.423, NPY Y2 blocker 3.8, NPY-Y1 PAM-ag -23.3, NPY-Y2 PAM-ag 1.1 and Furin inhibitor -21.9.
For Cc1cc(C)n(-c2nc(SCCN(C)C)c3c4c(sc3n2)CCCC4)n1 the results were NPY Y1 blocker 92.2*, KCC2 mod 6.16*, NPY Y2 blocker 101.0*, NPY-Y1 PAM-ag -180.7, NPY-Y2 PAM-ag -52.6, Furin inhibitor -4.0, KCC2 sec1 0.00719, KCC2 bumet counter 0.0199*, KCC2 secondary2 0.0372, HEK293 Tl flux 0.0138*, KCC2 ouabain 0.0253* and HEK293 Tl flux2 0.016*.
Fc1ccc(NC(=S)Nc2cc(Cl)ccc2Cl)cc1 was read as NPY Y1 blocker -2.5, KCC2 mod 3.53*, NPY-Y1 PAM-ag 2.8, NPY-Y2 PAM-ag -9.8, Furin inhibitor -15.4, KCC2 sec1 0.00799, KCC2 bumet counter 0.0155*, KCC2 secondary2 inconclusive, HEK293 Tl flux 0.0183*, KCC2 ouabain 0.0263* and HEK293 Tl flux2 0.0146*.
CC(C)Cc1[nH]c(=O)c(C#N)c2c1CCCC2 was read as NPY Y1 blocker 1.7, KCC2 mod -0.498, NPY Y2 blocker -0.5, NPY-Y1 PAM-ag -4.0, NPY-Y2 PAM-ag -1.3, Furin inhibitor -2.6, KCC2 sec1 0.0163, KCC2 bumet counter 0.00451, KCC2 secondary2 0.0272, HEK293 Tl flux inconclusive, KCC2 ouabain 0.0169 and HEK293 Tl flux2 0.0101.
CCOc1ccc(NS(=O)(=O)c2ccc(NS(=O)(=O)c3ccccc3)cc2)cc1 was read as NPY Y1 blocker -5.5, NPY Y2 blocker 1.3, NPY-Y1 PAM-ag 14.1, NPY-Y2 PAM-ag 6.8, Furin inhibitor -15.6, KCC2 sec1 0.00791, KCC2 bumet counter 0.00629, KCC2 secondary2 0.0305, HEK293 Tl flux 0.00736, KCC2 ouabain inconclusive and HEK293 Tl flux2 0.0109.
For Cc1cccc(C(=O)Nc2nnc(-c3ccncc3)o2)c1 the results were NPY Y1 blocker 6.7, KCC2 mod 0.701, NPY-Y1 PAM-ag -6.7, NPY-Y2 PAM-ag -8.6 and Furin inhibitor 1.5.
Cc1nnc(SCc2ccc(Cl)c(Cl)c2)s1 was read as NPY Y1 blocker 2.7, NPY-Y1 PAM-ag 10.4, NPY-Y2 PAM-ag 1.5 and Furin inhibitor -28.0.
COC(=O)CSc1nnc(SCc2ccccc2)s1 was read as NPY Y1 blocker 10.7, NPY Y2 blocker 7.3, NPY-Y1 PAM-ag -16.4, NPY-Y2 PAM-ag -10.7, Furin inhibitor -13.0, KCC2 sec1 0.00576, KCC2 bumet counter inconclusive, KCC2 secondary2 0.0213*, HEK293 Tl flux 0.00598*, KCC2 ouabain 0.0118* and HEK293 Tl flux2 0.00871.
C/C(=N\NC(=O)c1ccc2c(c1)OCO2)c1ccco1 was read as NPY Y1 blocker 3.8, KCC2 mod 2.61, NPY-Y1 PAM-ag 8.2, NPY-Y2 PAM-ag -13.7 and Furin inhibitor -10.3.
For CCOC(=O)C1=C(C)NC(=S)NC1/C=C/c1ccccc1 (stereo unspecified) the results were NPY Y1 blocker 4.7, KCC2 mod -0.813, NPY Y2 blocker 4.1, NPY-Y1 PAM-ag -18.2, NPY-Y2 PAM-ag 8.4 and Furin inhibitor -6.8.
`Cc1ccc(O)c(C(=O)CC(=O)c2cccc(F)c2)c1` gave NPY Y1 blocker 5.2, KCC2 mod 50.5*, NPY Y2 blocker 2.8, NPY-Y1 PAM-ag -20.8, NPY-Y2 PAM-ag -4.3, Furin inhibitor -12.7, KCC2 sec1 0.00585, KCC2 bumet counter 0.0495*, KCC2 secondary2 0.0595*, HEK293 Tl flux 0.0581*, KCC2 ouabain 0.0548* and HEK293 Tl flux2 0.0534*.
Screening CC1CCCCN1C(=O)CSc1nnc(-c2c[nH]c3ccccc23)o1 (stereo unspecified) returned NPY Y1 blocker 1.4, KCC2 mod -3.32*, NPY Y2 blocker 6.0, NPY-Y1 PAM-ag -10.3, NPY-Y2 PAM-ag 1.6, Furin inhibitor -15.9, KCC2 sec1 0.0175, KCC2 bumet counter 0.00481, KCC2 secondary2 0.023*, HEK293 Tl flux 0.00745, KCC2 ouabain 0.0145 and HEK293 Tl flux2 0.01.
